Measurements from different studies.
Target: 5-hydroxytryptamine receptor 2A (HTR2A, Homo sapiens, UniProt P28223)

Cc1[nH]c2ccccc2c1CCN
Ki (ligand displacement; radioligand): 7770 nM

COc1cc2c3c(c1OC)-c1cc4c(cc1CC3N(C)CC2)OCO4 (centres unmarked)
Kb (calcium signal; antagonist): 830 nM

COc1cc2c3c(c1OC)-c1ccccc1CC3NCC2 (centres unmarked)
Ki (ligand displacement; radioligand; cell membranes): 925 nM

CCCCCNC(=N)N/N=C/c1c[nH]c2ccc(OC)cc12
IC50 (cell-free assay): 127 nM

Cc1nc2n(c(=O)c1CCN(C)CCc1c[nH]c3cc(F)ccc13)CCCC2
Ki (ligand displacement; radioligand; cell membranes): 25.8 nM

COc1ccccc1N1CCN(CCN(C(=O)C2CCCCC2)c2ccccn2)CC1
Ki (ligand displacement; radioligand; cell membranes): 331 nM

OC(c1ccc(F)cc1)C(F)(F)CCN1CCC(O)(c2ccc(Cl)cc2)CC1 (racemic)
Ki (cell-free assay; radioligand): 1010 nM

CN(C)[C@@H]1Cc2ccccc2[C@@H](c2ccccc2)C1 (relative stereo)
Kb (inositol phosphate; antagonist): 460 nM

COc1cc2c3c(c1OC)-c1ccccc1C[C@H]3N(C)CC2
Ki (ligand displacement; radioligand; cell membranes): 150 nM

CN(C)CCc1c[nH]c2ccccc12
Ki (cell-free assay): 1510 nM

CC[C@H](C)[C@H](NC(=O)[C@H](CCCNC(=N)N)NC(=O)[C@H](CC(C)C)NC(=O)[C@@H](N)Cc1ccccc1)C(=O)N[C@@H](CCCNC(=N)N)C(=O)N1CCC[C@H]1C(=O)N[C@@H](CCCCN)C(=O)O
Ki (cell-free assay; radioligand): > 10000 nM

c1ccc2c(C3CCNCC3)noc2c1
Ki (ligand displacement; radioligand; cell membranes): 271 nM

NCCc1c[nH]c2ccc(F)cc12
Ki (ligand displacement; radioligand): 3910 nM

C[C@H](N)Cn1ccc2cc(F)c(Cl)cc21
Ki (ligand displacement; radioligand; cell membranes): 13.1 nM
